≈ marks a conversion by molar mass, not a printed value.

Data on two compounds can be found in ChEMBL document CHEMBL1126736, “Synthesis and antiherpes virus activity of 1,5-anhydrohexitol nucleosides” (J Med Chem, 1993).

For one assay, the system named is Human alphaherpesvirus 3. Briefly: Inhibitory concentration against VZV strain YS in human embryonic lung (HEL) cell culture. It is filed as functional.
Conditions: not given
Consider `Cc1cn(C2COC(CO)C(O)C2)c(=O)[nH]c1=O` (stereo not drawn), for which the MIC was over 100 µg/mL.
Take `Nc1nc(O)c2ncn([C@@H]3CO[C@H](CO)[C@@H](O)C3)c2n1`: the MIC turned out to be 0.1 µg/mL (≈ 0.356 µM).

Another assay has as its system Human alphaherpesvirus 1. The assay can be described thus: Inhibitory concentration against HSV type 1 strain F in human embryonic skin muscle (ESM) fibroblast cell culture. The class given is functional.
Conditions: not given
Put shortly:
(§1)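 Assay in human embryonic skin-muscle (ESM) cells grown in 96-well trays. The value is the concentration that reduces virus-induced cytopathicity by 50%. Single representative experiment.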
The compound `Cc1cn(C2COC(CO)C(O)C2)c(=O)[nH]c1=O` (stereo not drawn) showed an MIC of 40 µg/mL (≈ 156 µM).
On the same count and under the same terms, as for `Nc1nc(O)c2ncn([C@@H]3CO[C@H](CO)[C@@H](O)C3)c2n1`, the figure is 0.2 µg/mL (≈ 0.711 µM).

A further assay has as its system FM3A. The assay can be described thus: Inhibitory concentration required to reduce the growth of murine FM3A cells by 50%. It is filed as functional, cell-based. Conditions: Mus musculus. Put shortly:
(§2)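 Cytostatic assay. The value is the concentration that reduces the growth (viability) of the cells by 50%.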
As usually defined, the IC50 is the concentration that inhibits the measured activity by half. Take `Cc1cn(C2COC(CO)C(O)C2)c(=O)[nH]c1=O` (stereo not drawn): the IC50 was over 100 µg/mL.
The same measure, in the same setting: as for `Nc1nc(O)c2ncn([C@@H]3CO[C@H](CO)[C@@H](O)C3)c2n1`, the figure is 12.3 µg/mL (≈ 43.7 µM).

In another assay the test system is HEL. The assay can be described thus: Inhibitory concentration required to inhibit cell growth by 50% in human embryonic lung (HEL) cell culture.
Conditions: not given
It is filed as functional. In short, it runs like this: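 Uninfected HEL cells grown in 96-well trays. The value is the concentration that reduces cell growth by 50%. Single representative experiment.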
As for `Cc1cn(C2COC(CO)C(O)C2)c(=O)[nH]c1=O` (stereo not drawn), the MIC is over 50 µg/mL.
Same read-out and setting: as for `Nc1nc(O)c2ncn([C@@H]3CO[C@H](CO)[C@@H](O)C3)c2n1`, the figure is 20 µg/mL (≈ 71.1 µM).

In a further assay the test system is L1210. The assay can be described thus: Inhibitory concentration required to reduce the growth of murine L1210 cells by 50%. It is filed as functional, cell-based. Conditions: Mus musculus. Put shortly:
as §2
As for `Cc1cn(C2COC(CO)C(O)C2)c(=O)[nH]c1=O` (stereo not drawn), the IC50 was over 100 µg/mL.
`Nc1nc(O)c2ncn([C@@H]3CO[C@H](CO)[C@@H](O)C3)c2n1` returned an IC50 of 5.4 µg/mL (≈ 19.2 µM).

The next assay deals with MT4. Briefly: Inhibitory concentration required to reduce the growth of human MT-4 cells by 50%. It is filed as functional, cell-based.
Conditions: not given
Put shortly:
as §2
The compound `Cc1cn(C2COC(CO)C(O)C2)c(=O)[nH]c1=O` (stereo not drawn) yielded an IC50 of over 100 µg/mL.
Same read-out and setting: as for `Nc1nc(O)c2ncn([C@@H]3CO[C@H](CO)[C@@H](O)C3)c2n1`, the figure is 21 µg/mL (≈ 74.7 µM).

Another assay relates to Human alphaherpesvirus 2. The assay can be described thus: Inhibitory concentration against HSV type 2 strain 196 in human embryonic skin muscle (ESM) fibroblast cell culture.
Conditions: not given
It is filed as functional. Put shortly: as §1
Compound `Cc1cn(C2COC(CO)C(O)C2)c(=O)[nH]c1=O` (stereo not drawn) displayed an MIC of 40 µg/mL (≈ 156 µM).
The same measure, in the same setting: as for `Nc1nc(O)c2ncn([C@@H]3CO[C@H](CO)[C@@H](O)C3)c2n1`, the figure is 0.02 µg/mL (≈ 0.0711 µM).

The next assay deals with Human alphaherpesvirus 3. The assay can be described thus: Inhibitory concentration against VZV strain OKA in human embryonic lung (HEL) cell culture. The class given is functional.
Conditions: not given
On to `Cc1cn(C2COC(CO)C(O)C2)c(=O)[nH]c1=O` (stereo not drawn), for which the MIC was over 100 µg/mL.
The same measure, in the same setting: as for `Nc1nc(O)c2ncn([C@@H]3CO[C@H](CO)[C@@H](O)C3)c2n1`, the figure is 0.9 µg/mL (≈ 3.2 µM).

A further assay concerns Human alphaherpesvirus 2. Briefly: Inhibitory concentration against HSV type 2 strain G in human embryonic skin muscle (ESM) fibroblast cell culture. The class given is functional.
Conditions: not given
Put shortly:
as §1
For `Cc1cn(C2COC(CO)C(O)C2)c(=O)[nH]c1=O` (stereo not drawn), the MIC was found to be 150 µg/mL (≈ 585 µM).
The same measure, in the same setting: as for `Nc1nc(O)c2ncn([C@@H]3CO[C@H](CO)[C@@H](O)C3)c2n1`, the figure is 0.1 µg/mL (≈ 0.356 µM).

Another assay has as its system Human immunodeficiency virus 2. The assay can be described thus: Inhibitory concentration required to achieve 50% protection of MT-4 cells against cytopathicity of […]. It is filed as functional, organism-based. Conditions: Human immunodeficiency virus 2, MT4. In short, it runs like this:
(§3)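 MT-4 cells infected with HIV-1 (strain III_B) or HIV-2 (strain ROD). The value is the concentration that protects the cells from virus cytopathicity by 50%.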
Consider `Cc1cn(C2COC(CO)C(O)C2)c(=O)[nH]c1=O` (stereo not drawn), for which the IC50 was over 100 µg/mL.
With `Nc1nc(O)c2ncn([C@@H]3CO[C@H](CO)[C@@H](O)C3)c2n1`, the IC50 is over 4 µg/mL.

Another assay relates to Cytomegalovirus. Briefly: Inhibitory concentration against CMV strain Davis in human embryonic lung (HEL) cell culture. It is filed as functional. Particulars: Human betaherpesvirus 5. Put shortly: (§4)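 Plaque-reduction assay in human embryonic lung (HEL) cells grown in 96-well trays. The value is the concentration that reduces virus plaque formation by 50%. Single representative experiment.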
In turn, `Cc1cn(C2COC(CO)C(O)C2)c(=O)[nH]c1=O` (stereo not drawn) had an MIC of over 10 µg/mL.
In the case of `Nc1nc(O)c2ncn([C@@H]3CO[C@H](CO)[C@@H](O)C3)c2n1`, the MIC was 1.2 µg/mL (≈ 4.27 µM).

Another assay has as its system Human alphaherpesvirus 1. Briefly: Inhibitory concentration against HSV type 1 strain KOS in human embryonic skin muscle (ESM) fibroblast cell culture. The class given is functional.
Conditions: not given
`Cc1cn(C2COC(CO)C(O)C2)c(=O)[nH]c1=O` (stereo not drawn) registered an MIC of 40 µg/mL (≈ 156 µM).
The compound `Nc1nc(O)c2ncn([C@@H]3CO[C@H](CO)[C@@H](O)C3)c2n1` displayed an MIC of 0.2 µg/mL (≈ 0.711 µM).

The subject of another assay is MOLT-4. The assay can be described thus: Inhibitory concentration required to reduce the growth of human MOLT-4 cells by 50%. The class given is functional, cell-based.
Conditions: not given
Put shortly:
as §2
As for `Cc1cn(C2COC(CO)C(O)C2)c(=O)[nH]c1=O` (stereo not drawn), the IC50 was over 100 µg/mL.
Same read-out and setting: as for `Nc1nc(O)c2ncn([C@@H]3CO[C@H](CO)[C@@H](O)C3)c2n1`, the figure is 14 µg/mL (≈ 49.8 µM).

The subject of another assay is Human alphaherpesvirus 3. Briefly: Inhibitory concentration against TK-VZV strain 07-1 in human embryonic lung (HEL) cell culture. The class given is functional.
Conditions: not given
With `Cc1cn(C2COC(CO)C(O)C2)c(=O)[nH]c1=O` (stereo not drawn), the MIC is over 100 µg/mL.
On the same count and under the same terms, as for `Nc1nc(O)c2ncn([C@@H]3CO[C@H](CO)[C@@H](O)C3)c2n1`, the figure is 4 µg/mL (≈ 14.2 µM).

The next assay has as its system Human immunodeficiency virus 1. The assay can be described thus: Inhibitory concentration required to achieve 50% protection of MT-4 cells against cytopathicity of […]. It is filed as functional, organism-based. Conditions: Human immunodeficiency virus 1, MT4. In short, it runs like this:
as §3
Regarding `Cc1cn(C2COC(CO)C(O)C2)c(=O)[nH]c1=O` (stereo not drawn), 36 µg/mL (≈ 140 µM) corresponded to half-maximal inhibition (IC50).
The same measure, in the same setting: as for `Nc1nc(O)c2ncn([C@@H]3CO[C@H](CO)[C@@H](O)C3)c2n1`, the figure is over 4 µg/mL.

The subject of the next assay is Human alphaherpesvirus 1. The assay can be described thus: Inhibitory concentration against HSV type 1 strain Mc Intyre in human embryonic skin muscle (ESM) fibroblast cell culture. The class given is functional.
Conditions: not given
Put shortly: as §1
As to `Cc1cn(C2COC(CO)C(O)C2)c(=O)[nH]c1=O` (stereo not drawn), the MIC came out at 7 µg/mL (≈ 27.3 µM).
`Nc1nc(O)c2ncn([C@@H]3CO[C@H](CO)[C@@H](O)C3)c2n1` had an MIC of 0.7 µg/mL (≈ 2.49 µM).

For a further assay, the system named is ESM. The assay can be described thus: Inhibitory concentration required for morphologic alteration in normal cell in human embryonic skin muscle (ESM) fibroblast cell culture. The class given is functional.
Conditions: not given
Put shortly: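 Uninfected ESM cells in 96-well trays, examined under the microscope. The value is the minimal concentration that causes a detectable change in normal cell morphology. Tested up to 400 μg/mL. Single representative experiment.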
Regarding `Cc1cn(C2COC(CO)C(O)C2)c(=O)[nH]c1=O` (stereo not drawn), the MIC was over 400 µg/mL.
On the same count and under the same terms, as for `Nc1nc(O)c2ncn([C@@H]3CO[C@H](CO)[C@@H](O)C3)c2n1`, the figure is over 400 µg/mL.

Another assay relates to Human alphaherpesvirus 1. Briefly: Inhibitory concentration against TK-HSV type 1 strain B2006 in human embryonic skin muscle (ESM) fibroblast cell culture. The class given is functional.
Conditions: not given
Put shortly:
as §1
For `Cc1cn(C2COC(CO)C(O)C2)c(=O)[nH]c1=O` (stereo not drawn), the MIC was over 400 µg/mL.
With `Nc1nc(O)c2ncn([C@@H]3CO[C@H](CO)[C@@H](O)C3)c2n1`, the MIC came out at 20 µg/mL (≈ 71.1 µM).

The next assay concerns Human alphaherpesvirus 2. The assay can be described thus: Inhibitory concentration against HSV type 2 strain Lyons in human embryonic skin muscle (ESM) fibroblast cell culture. The class given is functional.
Conditions: not given
Put shortly:
as §1
In turn, `Cc1cn(C2COC(CO)C(O)C2)c(=O)[nH]c1=O` (stereo not drawn) gave an MIC of 20 µg/mL (≈ 78 µM).
Still for that read-out and setting: as for `Nc1nc(O)c2ncn([C@@H]3CO[C@H](CO)[C@@H](O)C3)c2n1`, the figure is 0.01 µg/mL (≈ 0.0356 µM).

In another assay the test system is Cytomegalovirus. Briefly: Inhibitory concentration against CMV strain AD169 in human embryonic lung (HEL) cell culture. Particulars: Human betaherpesvirus 5. The class given is functional. In short, it runs like this:
as §4
`Cc1cn(C2COC(CO)C(O)C2)c(=O)[nH]c1=O` (stereo not drawn) showed an MIC of over 10 µg/mL.
Same read-out and setting: as for `Nc1nc(O)c2ncn([C@@H]3CO[C@H](CO)[C@@H](O)C3)c2n1`, the figure is 1.5 µg/mL (≈ 5.33 µM).

In the next assay the test system is Vaccinia virus. The assay can be described thus: Inhibitory concentration against VV in human embryonic skin muscle (ESM) fibroblast cell culture. It is filed as functional. Conditions: Orthopoxvirus vaccinia.
The compound `Cc1cn(C2COC(CO)C(O)C2)c(=O)[nH]c1=O` (stereo not drawn) returned an MIC of over 400 µg/mL.
In the case of `Nc1nc(O)c2ncn([C@@H]3CO[C@H](CO)[C@@H](O)C3)c2n1`, the MIC came out at 7 µg/mL (≈ 24.9 µM).

The test system of the next assay is Vesicular stomatitis virus. Briefly: Inhibitory concentration against VSV in human embryonic skin muscle (ESM) fibroblast cell culture. It is filed as functional.
Conditions: not given
The compound `Cc1cn(C2COC(CO)C(O)C2)c(=O)[nH]c1=O` (stereo not drawn) yielded an MIC of over 400 µg/mL.
Still for that read-out and setting: as for `Nc1nc(O)c2ncn([C@@H]3CO[C@H](CO)[C@@H](O)C3)c2n1`, the figure is over 2 µg/mL.

The subject of the next assay is CCRF-CEM. The assay can be described thus: Inhibitory concentration required to reduce the growth of human CEM cells by 50%. The class given is functional, cell-based.
Conditions: not given
In short, it runs like this: as §2
Compound `Cc1cn(C2COC(CO)C(O)C2)c(=O)[nH]c1=O` (stereo not drawn) showed an IC50 of over 100 µg/mL.
Still for that read-out and setting: as for `Nc1nc(O)c2ncn([C@@H]3CO[C@H](CO)[C@@H](O)C3)c2n1`, the figure is 21 µg/mL (≈ 74.7 µM).

The test system of a further assay is Human alphaherpesvirus 3. The assay can be described thus: Inhibitory concentration against TK-VZV strain YS-R in human embryonic lung (HEL) cell culture. It is filed as functional.
Conditions: not given
The compound `Cc1cn(C2COC(CO)C(O)C2)c(=O)[nH]c1=O` (stereo not drawn) came in with an MIC of 100 µg/mL (≈ 390 µM).
Still for that read-out and setting: as for `Nc1nc(O)c2ncn([C@@H]3CO[C@H](CO)[C@@H](O)C3)c2n1`, the figure is 2.8 µg/mL (≈ 9.95 µM).
